# Experimental data published in publication PMC5962930 (ACS Chemical Biology, 2018).
# Key:
# apALNR = molecular target: T1, apALNR (Aplysia californica, UniProt A0ABM0K1K5); type: cell-based
# T1 sequence (A0ABM0K1K5 1-578): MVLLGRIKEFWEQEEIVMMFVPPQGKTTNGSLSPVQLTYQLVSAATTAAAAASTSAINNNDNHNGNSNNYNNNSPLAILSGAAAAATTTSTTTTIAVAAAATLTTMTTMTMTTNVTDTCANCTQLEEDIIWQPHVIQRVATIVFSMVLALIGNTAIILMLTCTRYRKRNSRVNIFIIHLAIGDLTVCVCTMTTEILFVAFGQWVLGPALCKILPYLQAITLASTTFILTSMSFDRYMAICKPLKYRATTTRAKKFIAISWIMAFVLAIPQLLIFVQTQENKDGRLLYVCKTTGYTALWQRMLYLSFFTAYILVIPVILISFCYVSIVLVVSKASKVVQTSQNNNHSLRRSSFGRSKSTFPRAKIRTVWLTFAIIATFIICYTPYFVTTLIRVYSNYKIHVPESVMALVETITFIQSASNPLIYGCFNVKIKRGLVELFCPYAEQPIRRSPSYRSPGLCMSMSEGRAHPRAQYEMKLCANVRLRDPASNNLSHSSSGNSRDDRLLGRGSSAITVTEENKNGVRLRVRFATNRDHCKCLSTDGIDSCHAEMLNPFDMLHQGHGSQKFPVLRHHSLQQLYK
# Aplysia feeding network = experiment: Feeding network; type: cell-based; conditions: intact buccal and cerebral ganglia; peptide perfusion vs control
# Outline: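 Intact buccal plus cerebral ganglia were recorded intra- and extracellularly during peptide perfusion. A peptide scored active when perfusion gave statistically higher circuit activity than control without peptide. Means were compared by repeated-measures one-way ANOVA, assuming sphericity, with Bonferroni post test.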
substance,measurement,setting,value
H-SYADSKDEESNAALSDFAED-OH,EC50,apALNR,> 50 µM
same,feeding network (electrophys.),Aplysia feeding network,not active
